ChEMBL document CHEMBL5335799, “Design, Synthesis, and Evaluation of Inhibitors of Hedgehog Acyltransferase” (J Med Chem, 2024)
Blank lines part the entries; values can stand above or below the compound they belong to.

Legend:
[1] = Permeability of compound at pH 7.4 by PAMPA assay; type: ADME
Summary of the method: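 Passive diffusion across an artificial membrane of 2% phosphatidylcholine in dodecane. Test compound at 10 μM was incubated 16 h at 30 °C, with donor pH 5, 6.5 or 7.4.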

[2] = Apparent permeability across basolateral to apical side in human Caco-2 cells at 10 uM pH 7.4 measured after 2 hrs by LC-MS/MS analysis; type: ADME, cell-based; settings: caco-2, pH 7.4, 2 h
Summary of the method: (§1)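 Caco-2 cells grown in DMEM with 10% FBS, penicillin and streptomycin for 10 days, then plated; monolayer confluency checked by TEER. Compound at 10 μM (1% DMSO) in HBSS pH 7.4 added to apical or basal wells and incubated 2 h at 37 °C. Lucifer yellow used to confirm membrane integrity afterwards. Both chambers quantified by LC-MS/MS against a matrix-matched standard curve.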

[3] = Apparent permeability across apical to basolateral side in human Caco-2 cells at 10 uM pH 7.4 measured after 2 hrs by LC-MS/MS analysis; type: ADME, cell-based; settings: caco-2, pH 7.4, 2 h; summary of the method: as §1
[4] = molecular target: T1, Protein-cysteine N-palmitoyltransferase HHAT (Homo sapiens, UniProt Q5VTY9); test: Inhibition of human recombinant HHAT using SHH-FAM peptide as substrate for 30 mins by acylation coupled lipophilic induction of polarization (acyl-cLIP) assay
Summary of the method: (§2)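 DDM-solubilized recombinant HHAT mixed with SHH N-terminal FAM peptide and inhibitor or DMSO in MES buffer pH 6.5 with DTT, TCEP and BSA. Reaction started with palmitoyl-CoA; fluorescence anisotropy followed over 30 min in quadruplicate wells. Initial rates from linear regression were normalized to DMSO and no-enzyme controls.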

[5] = molecular target: T1, Protein-cysteine N-palmitoyltransferase HHAT; test: Inhibition of human recombinant HHAT using SHH-FAM peptide as substrate at 50 uM for 30 mins by acylation coupled lipophilic induction of polarization (acyl-cLIP) assay relative to control; summary of the method: as §2
[6] = molecular target: T1, Protein-cysteine N-palmitoyltransferase HHAT; test: Inhibition of human recombinant HHAT using SHH-FAM peptide as substrate at 25 uM for 30 mins by acylation coupled lipophilic induction of polarization (acyl-cLIP) assay relative to control; summary of the method: as §2
[7] = Cytotoxicity against human SHH+ HEK293a cells assessed as cell viability at 25 uM measured after 72 hrs by MTS assay relative to control; type: toxicity, cell-based, HEK293-A; settings: read-out: Activity
[8] = Cytotoxicity against human SHH+ HEK293a cells assessed as cell viability at 12.5 uM measured after 72 hrs by MTS assay relative to control; type: toxicity, cell-based, HEK293-A; settings: read-out: Activity
[9] = Cytotoxicity against human SHH+ HEK293a cells assessed as cell viability measured after 72 hrs by MTS assay; type: toxicity, cell-based, HEK293-A
Summary of the method: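 HEK293a SHH+ cells seeded at 5000/well and cultured 24 h. They were then exposed 72 h to vehicle, puromycin (2 μg/mL) or compound (0.14–100 μM final) in DMEM with 10% FBS. MTS/PMS added for 3 h at 37 °C and absorbance read at 490 nm. Signal normalized to vehicle and puromycin; CC50 from a variable-slope sigmoidal fit.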

[10] = molecular target: T1, Protein-cysteine N-palmitoyltransferase HHAT; test: Inhibition of HHAT in human HEK293a SHH+ cells incubated with compound for 24 hrs followed by transferred into SHH-Light2 cells cellular incubated for 48 hrs by Renilla/Firefly luciferase reporter assay; type: cell-based, HEK293-A
Summary of the method: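 HEK293a SHH+ cells (120,000/well) were given compound (0.041–30 μM final) or 0.2% DMSO for 24 h. Conditioned medium was cleared at 1000g and added to SHH-Light2 cells (NIH3T3-derived, Gli-Firefly plus constitutive Renilla) in triplicate wells for 48 h.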

T1 sequence (Q5VTY9 whole entry): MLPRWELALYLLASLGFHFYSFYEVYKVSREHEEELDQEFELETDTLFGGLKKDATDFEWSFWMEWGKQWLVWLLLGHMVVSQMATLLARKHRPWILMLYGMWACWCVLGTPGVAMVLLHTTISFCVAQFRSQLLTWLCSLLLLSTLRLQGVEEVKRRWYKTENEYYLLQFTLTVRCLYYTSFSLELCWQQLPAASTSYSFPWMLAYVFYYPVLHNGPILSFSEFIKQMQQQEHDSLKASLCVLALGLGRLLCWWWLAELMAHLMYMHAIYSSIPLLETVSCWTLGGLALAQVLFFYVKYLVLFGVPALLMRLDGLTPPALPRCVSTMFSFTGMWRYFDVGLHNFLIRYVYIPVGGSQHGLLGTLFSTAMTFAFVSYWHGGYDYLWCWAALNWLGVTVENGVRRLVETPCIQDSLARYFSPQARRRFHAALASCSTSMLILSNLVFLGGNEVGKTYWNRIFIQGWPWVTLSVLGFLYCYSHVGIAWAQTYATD

permeability [1]: Permeable
permeability [2]: Permeable
permeability [3]: Permeable
SMILES: C=CCNCC(=O)N1CCc2sccc2C1COc1ccc(Cl)cc1 (stereo not drawn)

permeability [1]: Permeable
SMILES: CC(=O)N1CCc2ccccc2C1c1ccccc1 (stereo not drawn)

IC50 [4]: 4.79 µM
SMILES: CCC(C)CNCC(=O)N1CCc2sccc2C1c1ccccc1O (stereo not drawn)

permeability [1]: Permeable
SMILES: CCC(C)CNCC(=O)N1CCc2ccccc2C1c1ccccc1 (stereo not drawn)

inhibition [5]: 6%
inhibition [6]: 3%
SMILES: N[C@@H](Cc1ccccc1)C(=O)N1CCc2sccc2C1c1ccccc1 (stereo partly drawn)

inhibition [5]: 56%
SMILES: CC(=O)N1CCc2sccc2[C@@H]1c1cccc(C)n1

inhibition [5]: 91%
SMILES: COc1ccccc1C1c2ccsc2CCN1C(C)=O (stereo not drawn)

permeability [1]: Impermeable
SMILES: CCC(C)CNCC(=O)N1CCc2sccc2C1c1cccc(C)c1 (stereo not drawn)

permeability [1]: Permeable
SMILES: CC(=O)N1CCc2sccc2C1c1ccccc1 (stereo not drawn)

inhibition [5]: 16%
SMILES: c1ccc(C2NCCc3sccc32)cc1 (stereo not drawn)

inhibition [5]: 53%
inhibition [6]: 31%
IC50 [4]: 42.3 µM
SMILES: Cc1cccc(C2c3ccsc3CCN2C(=O)NCCCC(C)C)n1 (stereo not drawn)
viability at 72 h, 25 µM [7]: 22%
viability at 72 h, 12.5 µM [8]: 32%
CC50 at 72 h [9]: 6.1 µM

permeability [1]: Permeable
permeability [2]: Permeable
permeability [3]: Permeable
SMILES: CCC(C)CNCC(=O)N1CCc2sccc2C1c1cccc(C)n1 (racemic)

EC50 [10]: > 30 µM
SMILES: Cc1cccc([C@@H]2c3ccsc3CCN2C(=O)CNCC(C)C)n1
